Laboratory results: ChEMBL document CHEMBL4837193 (Eur J Med Chem, 2021)
pIC50: −log10 of the molar value. Active and inactive are the calls of the source. No cut-off for these calls is given here.

Key:
HT-29 = assay: Antiproliferative activity against human HT29 cells assessed as cell growth inhibition after 48 hrs by MTT assay; format: functional, cell-based; settings: HT-29, 48 h
HeLa [1] = assay: Induction of apoptosis in human HeLa cells assessed as necrotic cells at 120 nM after 24 hrs by AnnexinV/PI-staining based flow cytometry (reference value: 0.093 %)
HeLa [2] = assay: Cell cycle arrest in human HeLa cells assessed as increase in cells accumulation at S phase at 60 nM measured after 24 hrs by propidium iodide staining based flow cytometric analysis (reference value: 20.29 %); format: functional
HeLa [3] = assay: Induction of apoptosis in human HeLa cells assessed as necrotic cells at 60 nM after 24 hrs by AnnexinV/PI-staining based flow cytometry (reference value: 0.093 %)
T47D = assay: Antiproliferative activity against human T47D cells assessed as cell growth inhibition after 48 hrs by MTT assay; format: functional, cell-based
HCT-116 = assay: Antiproliferative activity against human HCT-116 cells assessed as cell growth inhibition after 48 hrs by MTT assay; format: functional, cell-based; settings: HCT-116, 48 h
Summary of the method: (§1)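 Cells grown at 37 °C with CO2 in RPMI-1640 or DMEM plus 10% FBS. Seeded at 2 × 10³ per well, attached 24 h, then medium changed. Compound exposure 48 h at 37 °C, DMSO 0.1% as vehicle. MTT added and incubated a further 4 h. Crystals dissolved, absorbance read at 570 nm. IC50 from curve fitting, mean ± SD of three independent experiments.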

HeLa [4] = assay: Cell cycle arrest in human HeLa cells assessed as increase in cells accumulation at G2/M phase at 60 nM measured after 24 hrs by propidium iodide staining based flow cytometric analysis (reference value: 12.49 %); format: functional
HeLa [5] = assay: Induction of cell cycle arrest in human Hela cells assessed as decrease in cdc2 expression measured after 24 hrs by Western blot analysis relative to control; format: functional, cell-based; settings: dose 30-120 nM
Summary of the method: (§2)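 HeLa cells treated as for cell-cycle analysis (30, 60, 120 nM, 24 h), then lysed and protein quantified. Lysates boiled 5 min, run on SDS-PAGE and transferred to PVDF. Membranes blocked in 5% skim milk 1 h at RT, primary antibodies overnight at 4 °C, β-actin/GAPDH as loading controls. Secondary antibody 1:4000 for 2 h at RT. Mean ± SD of three independent experiments.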

HeLa [6] = assay: Induction of apoptosis in human HeLa cells assessed as early apoptotic cells at 60 nM after 24 hrs by AnnexinV/PI-staining based flow cytometry (reference value: 2.87%)
HeLa [7] = assay: Cell cycle arrest in human HeLa cells assessed as increase in cells accumulation at G2/M phase at 120 nM measured after 24 hrs by propidium iodide staining based flow cytometric analysis (reference value: 12.49 %); format: functional
HeLa [8] = assay: Cell cycle arrest in human HeLa cells assessed as increase in cells accumulation at G0/G1 phase at 30 nM measured after 24 hrs by propidium iodide staining based flow cytometric analysis (reference value: 67.22 %); format: functional
HeLa [9] = assay: Induction of apoptosis in human HeLa cells assessed as necrotic cells at 30 nM after 24 hrs by AnnexinV/PI-staining based flow cytometry (reference value: 0.093 %)
HeLa [10] = assay: Cell cycle arrest in human HeLa cells assessed as increase in cells accumulation at S phase at 120 nM measured after 24 hrs by propidium iodide staining based flow cytometric analysis (reference value: 20.29 %); format: functional
HeLa [11] = assay: Cell cycle arrest in human HeLa cells assessed as increase in cells accumulation at G0/G1 phase at 120 nM measured after 24 hrs by propidium iodide staining based flow cytometric analysis (reference value: 67.22 %); format: functional
HeLa [12] = assay: Induction of apoptosis in human HeLa cells assessed as early apoptotic cells at 120 nM after 24 hrs by AnnexinV/PI-staining based flow cytometry (reference value: 2.87%)
HeLa [13] = assay: Induction of apoptosis in human HeLa cells assessed as effect on Bax level incubated for 24 hrs by Western blot analysis; format: functional, cell-based; summary of the method: as §2
Tubulin (Homo sapiens) [14] = molecular target: T1, Tubulin (Homo sapiens) (UniProt P68371+Q9H4B7+P0DPH7+P68366+Q13509+Q71U36+P04350+Q3ZCM7+P07437+P68363+Q9BQE3+Q6PEY2+Q13885+Q9BVA1+Q9BUF5); assay: Inhibition of […]colchicine binding to tubulin (unknown origin) at 4 uM incubated for 45 mins by fluorescence assay relative to control; format: protein-complex assay
Summary of the method: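 Tubulin (4 µM) preincubated 45 min at 37 °C with test agent (20–80 µM), then colchicine (4 µM) added. After a further 45 min at 37 °C, fluorescence read at excitation 340 nm and emission 435 nm, with buffer blank subtracted.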

Tubulin = assay: Inhibition of tubulin polymerization (unknown origin) measured afer 30 mins every 1 min for 20 mins by spectrophotometric method; format: protein-complex assay, Homo sapiens
Summary of the method: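 Tubulin at 2 mg/mL in PEM buffer (100 mM PIPES pH 6.9, 1 mM MgCl2, 1 mM EGTA, 5% glycerol) preincubated on ice with compound or DMSO, then GTP added. After 0.5 h, A340 read every 1 min for 20 min at 37 °C. Plateau values used.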

HeLa [15] = assay: Induction of apoptosis in human HeLa cells assessed as late apoptotic cells at 60 nM after 24 hrs by AnnexinV/PI-staining based flow cytometry (reference value: 0.884 %)
HeLa [16] = assay: Antiproliferative activity against human HeLa cells assessed as cell growth inhibition after 48 hrs by MTT assay; format: functional, cell-based; summary of the method: as §1
HeLa [17] = assay: Induction of apoptosis in human HeLa cells assessed as late apoptotic cells at 120 nM after 24 hrs by AnnexinV/PI-staining based flow cytometry (reference value: 0.884 %)
HeLa [18] = assay: Induction of apoptosis in human HeLa cells assessed as early apoptotic cells at 30 nM after 24 hrs by AnnexinV/PI-staining based flow cytometry (reference value: 2.87%)
HeLa [19] = assay: Cell cycle arrest in human HeLa cells assessed as increase in cells accumulation at G2/M phase at 30 nM measured after 24 hrs by propidium iodide staining based flow cytometric analysis (reference value: 12.49 %); format: functional
HeLa [20] = assay: Cell cycle arrest in human HeLa cells assessed as increase in cells accumulation at G0/G1 phase at 60 nM measured after 24 hrs by propidium iodide staining based flow cytometric analysis (reference value: 49.85 %); format: functional
A549 = assay: Antiproliferative activity against human A549 cells assessed as cell growth inhibition after 48 hrs by MTT assay; format: functional, cell-based; settings: A549, 48 h; summary of the method: as §1
HEK293 = assay: Antiproliferative activity against human HEK293 cells assessed as cell growth inhibition after 48 hrs by MTT assay; format: cell-based; settings: HEK293, 48 h; summary of the method: as §1
HeLa [21] = assay: Induction of apoptosis in human HeLa cells assessed as late apoptotic cells at 30 nM after 24 hrs by AnnexinV/PI-staining based flow cytometry (reference value: 0.884 %)
HeLa [22] = assay: Induction of apoptosis in human HeLa cells assessed as increase in cleaved PARP level incubated for 24 hrs by Western blot analysis; format: functional, cell-based; summary of the method: as §2
HeLa [23] = assay: Cell cycle arrest in human HeLa cells assessed as increase in cells accumulation at S phase at 30 nM measured after 24 hrs by propidium iodide staining based flow cytometric analysis (reference value: 20.29 %); format: functional
HepG2 = assay: Antiproliferative activity against human HepG2 cells assessed as cell growth inhibition after 48 hrs by MTT assay; format: functional, cell-based; settings: HepG2, 48 h; summary of the method: as §1
HeLa [24] = assay: Induction of cell cycle arrest in human Hela cells assessed as increase in cyclin B1 expression measured after 24 hrs by Western blot analysis relative to control; format: functional, cell-based; settings: dose 30-120 nM; summary of the method: as §2
Tubulin (Homo sapiens) [25] = molecular target: T1, Tubulin (Homo sapiens); assay: Inhibition of tubulin polymerization (unknown origin) at 10 uM measured after 30 mins every 1 min for 20 mins by spectrophotometric method; format: protein-complex assay
Summary of the method: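 Tubulin at 2 mg/mL in PEM buffer (100 mM PIPES pH 6.9, 1 mM MgCl2, 1 mM EGTA, 5% glycerol) preincubated on ice with compound or DMSO, then GTP added. After 0.5 h, A340 read every 1 min for 20 min at 37 °C. Plateau values used. Single-point inhibition at 10 µM; IC50 is the concentration halving polymerization at 20 min, mean ± SD of three experiments.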

COc1ccc(-c2nc3nccc(-c4cc(OC)c(OC)c(OC)c4)n3n2)cc1O
pIC50 (HT-29): 6.62 | Activity (HeLa [1]): 2.37% | Activity (HeLa [2]): 27.84% | Activity (HeLa [3]): 1.07% | pIC50 (T47D): 5.46 | pIC50 (HCT-116): 4.73 | Activity (HeLa [4]): 22.81% | Activity (HeLa [5]): Active | Activity (HeLa [6]): 10.5% | Activity (HeLa [7]): 46.82% | Activity (HeLa [8]): 66.03% | Activity (HeLa [9]): 0.329% | Activity (HeLa [10]): 24.67% | Activity (HeLa [11]): 29.01% | Activity (HeLa [12]): 14.3% | Activity (HeLa [13]): inactive | inhibition (Tubulin (Homo sapiens) [14]): Dose-Dependent Effect | pIC50 (Tubulin): 5.89 | Activity (HeLa [15]): 8.85% | pIC50 (HeLa [16]): 7.22 | Activity (HeLa [17]): 19.3% | Activity (HeLa [18]): 8.5% | Activity (HeLa [19]): 16.18% | Activity (HeLa [20]): 49.85% | pIC50 (A549): 5.22 | pIC50 (HEK293): < 4.00 | Activity (HeLa [21]): 5.61% | Activity (HeLa [22]): Active | Activity (HeLa [23]): 17.79% | pIC50 (HepG2): 4.83 | Activity (HeLa [24]): Dose-Dependent Effect | inhibition (Tubulin (Homo sapiens) [25]): 94%
